ChEMBL document CHEMBL2086278, “Synthesis and biological evaluation of ester prodrugs of Benzafibrate as orally active hypolipidemic agents” (Eur J Med Chem, 2012)

Legend:
Mus musculus [1] = assay: Hypolipidemic activity in Swiss albino mouse assessed as reduction in plasma total cholesterol level at 50 mg/kg, po for 8 days measured on day 9 by spectrophotometry relative to control; assay type: functional; parameters: scale not given: the % may be the effect or the level left
Method in brief: (§1)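 Male Swiss albino mice, 21–30 g, chow fed, acclimatised 1 week; n = 10/group. Oral gavage 50 mg/kg/day for 8 days, suspended in Tween-80 5 µL/mL in 0.5% CMC (10 mL/kg); vehicle controls. Fasted 12 h; day 9 blood taken 1 h post-dose under mild ether. Plasma (4000 rpm, 10 min) TG/TC by spectrophotometric kit; % fall vs control; mean ± SE, ANOVA with Dunnett's.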

Mus musculus [2] = assay: Hypolipidemic activity in Swiss albino mouse assessed as reduction in plasma triglyceride level at 50 mg/kg, po for 8 days measured on day 9 by spectrophotometry relative to control; assay type: functional; parameters: scale not given: the % may be the effect or the level left; method in brief: as §1
[3] = Octanol-phosphate buffer partition coefficient, log P of the compound at pH 7.4 by HPLC analysis; assay type: physicochemical
Method in brief: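 1-Octanol and 0.2 M phosphate buffer pH 7.4, mutually pre-saturated 24 h. Compound shaken between 5 mL of each phase for 60 min at 400 rpm, 25 °C, then centrifuged at 3500 rpm for 5 min. Each phase quantified by HPLC at 254 nm. log P = log of octanol/un-ionized aqueous concentration ratio, mean of triplicate.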

[4] = Aqueous stability of the compound in 0.1 M citric acid buffer at pH 3 at 40 degC after 4 hrs by HPLC analysis; assay type: physicochemical; settings: pH 3, 4 h
Method in brief: (§2)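 10 mg test compound in 10 mL buffer shaken at 400 rpm, 40 °C, 4 h. Buffers: 0.2 M HCl pH 1.0, 0.1 M citric acid pH 3.0, 0.1 M phosphate pH 5.2, 0.2 M phosphate pH 7.4, 0.1 M boric acid pH 9.0. Filtered 0.20 µm; filtrate analysed by HPLC at 254 nm (C-8 column, gradient) for bezafibrate formed / % hydrolysed.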

[5] = Prodrug conversion in 0.2 M phosphate buffer solution assessed as benzofibrate formation at pH 7.4 at 40 degC after 4 hrs by HPLC analysis; settings: pH 7.4, 4 h
[6] = Prodrug conversion in 0.1 M boric acid buffer solution assessed as benzofibrate formation at pH 9.0 at 40 degC after 4 hrs by HPLC analysis; settings: pH 9, 4 h
[7] = Prodrug conversion in 0.1 M phosphate buffer solution assessed as benzofibrate formation at pH 5.2 at 40 degC after 4 hrs by HPLC analysis; assay type: physicochemical; settings: pH 5.2, 4 h; method in brief: as §2
[8] = Aqueous stability of the compound in 0.2 M hydrochloric acid buffer solution at pH 1 at 40 degC after 4 hrs by HPLC analysis; assay type: physicochemical; settings: pH 1, 4 h; method in brief: as §2
Mus musculus [9] = assay: Hypolipidemic activity in Swiss albino mouse assessed as reduction in plasma triglyceride level at 10 mg/kg, po for 8 days measured on day 9 by spectrophotometry relative to control; assay type: functional; parameters: scale not given: the % may be the effect or the level left
Method in brief: (§3)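 Dose-response in male Swiss albino mice (21–30 g, chow fed): oral dosing at 10, 30 or 100 mg/kg/day, vehicle Tween-80 in 0.5% CMC. Plasma triglyceride and total cholesterol measured spectrophotometrically with a commercial kit; % fall relative to untreated control.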

Mus musculus [10] = assay: Hypolipidemic activity in Swiss albino mouse assessed as reduction in plasma total cholesterol level at 30 mg/kg, po for 8 days measured on day 9 by spectrophotometry relative to control; assay type: functional; parameters: scale not given: the % may be the effect or the level left; method in brief: as §3
Mus musculus [11] = assay: Hypolipidemic activity in Swiss albino mouse assessed as reduction in plasma triglyceride level at 100 mg/kg, po for 8 days measured on day 9 by spectrophotometry relative to control; assay type: functional; parameters: scale not given: the % may be the effect or the level left; method in brief: as §3
Mus musculus [12] = assay: Hypolipidemic activity in Swiss albino mouse assessed as reduction in plasma triglyceride level at 30 mg/kg, po for 8 days measured on day 9 by spectrophotometry relative to control; assay type: functional; parameters: scale not given: the % may be the effect or the level left; method in brief: as §3
Mus musculus [13] = assay: Hypolipidemic activity in Swiss albino mouse assessed as reduction in plasma total cholesterol level at 100 mg/kg, po for 8 days measured on day 9 by spectrophotometry relative to control; assay type: functional; parameters: scale not given: the % may be the effect or the level left; method in brief: as §3
Mus musculus [14] = assay: Hypolipidemic activity in Swiss albino mouse assessed as reduction in plasma total cholesterol level at 10 mg/kg, po for 8 days measured on day 9 by spectrophotometry relative to control; assay type: functional; parameters: scale not given: the % may be the effect or the level left; method in brief: as §3

Which Activity (Mus musculus [1]) does the source give for `CC(C)(Oc1ccc(CCNC(=O)c2ccc(Cl)cc2)cc1)C(=O)O` [BEZAFIBRATE] here?
Its Activity is 10.4%.

What about the Activity (Mus musculus [2]) of the same molecule?
Its Activity is 11.4%.

And the logD [3]?
Its logD is 1.5.

Which results are given for `CC(=O)OC(C)OC(=O)C(C)(C)Oc1ccc(CCNC(=O)c2ccc(Cl)cc2)cc1` (stereo not drawn)?
Activity (Mus musculus [1]): 4.3%; Activity (Mus musculus [2]): 17.2%; Stability [4]: Stable; Drug metabolism [5]: 0.9 µg/mL; Drug metabolism [6]: 6.6 µg/mL; Drug metabolism [7]: 0.2 µg/mL; logD [3]: 4.5; Stability [8]: Stable

What does the source list for `CC(C)OC(=O)OC(C)OC(=O)C(C)(C)Oc1ccc(CCNC(=O)c2ccc(Cl)cc2)cc1` (stereo not drawn)?
Activity (Mus musculus [1]): -5.6%; Activity (Mus musculus [2]): 3.9%

Which Activity (Mus musculus [1]) does the source give for `CC(C)OC(=O)OCOC(=O)C(C)(C)Oc1ccc(CCNC(=O)c2ccc(Cl)cc2)cc1` here?
Its Activity is 3%.

And the Activity (Mus musculus [2])?
Its Activity is 3%.

Which Activity (Mus musculus [1]) does the source give for `CC(C)(C)C(=O)OCOC(=O)C(C)(C)Oc1ccc(CCNC(=O)c2ccc(Cl)cc2)cc1` here?
Its Activity is 3.4%.

And the Activity (Mus musculus [2])?
The Activity was 18.8%.

What about the Stability [4] of the same molecule?
Its Stability is “Stable”.

What about the Drug metabolism [5] of the same molecule?
The Drug metabolism was 2.2 µg/mL.

And the Drug metabolism [6]?
Its Drug metabolism is 0.8 µg/mL.

What about the Drug metabolism [7] of the same molecule?
Its Drug metabolism is 1.7 µg/mL.

What about the logD [3] of the same molecule?
Its logD is 5.1.

And the Stability [8]?
Its Stability is “Stable”.

Which results are given for `CC(=O)OCCOC(=O)C(C)(C)Oc1ccc(CCNC(=O)c2ccc(Cl)cc2)cc1`?
Activity (Mus musculus [1]): 2.4%; Activity (Mus musculus [2]): 9.6%; Stability [4]: Stable; Drug metabolism [5]: 1.8 µg/mL; Drug metabolism [6]: 2.5 µg/mL; Drug metabolism [7]: 0.7 µg/mL; logD [3]: 3.8; Stability [8]: Stable

What does the source list for `CC(C)(Oc1ccc(CCNC(=O)c2ccc(Cl)cc2)cc1)C(=O)OCCN1CCOCC1`?
Activity (Mus musculus [1]): 3%; Activity (Mus musculus [2]): 11.8%; Stability [4]: Stable; Drug metabolism [5]: 6.2 µg/mL; Drug metabolism [6]: 8.8 µg/mL; Drug metabolism [7]: 6.3 µg/mL; logD [3]: 5.1; Stability [8]: Stable

What does the source list for `Cc1oc(=O)oc1COC(=O)C(C)(C)Oc1ccc(CCNC(=O)c2ccc(Cl)cc2)cc1`?
Activity (Mus musculus [9]): 3.51%; Activity (Mus musculus [10]): 2%; Activity (Mus musculus [11]): 22.3%; Activity (Mus musculus [1]): 13%; Activity (Mus musculus [2]): 30.2%; Stability [4]: Stable; Activity (Mus musculus [12]): 27.1%; Drug metabolism [5]: 0.5 µg/mL; Drug metabolism [6]: 2.6 µg/mL; Drug metabolism [7]: 0.2 µg/mL; Activity (Mus musculus [13]): 4%; Activity (Mus musculus [14]): 4.9%; logD [3]: 3.1; Stability [8]: Stable
